Experimental data from ChEMBL document CHEMBL1157032, “Synthesis and antimicrobial activity of novel pyrazolo[3,4-d]pyrimidin derivatives” (2010).
Converted amounts (≈) assume the structure as drawn. The source made the active and inactive calls. The rule behind the calls is not given here.

Key:
Type in all cases: functional
[1] = tested on: Proteus vulgaris; test: Antimicrobial activity against Proteus vulgaris MTCC 1771 at MIC after 24 hrs by agar diffusion method
Method in brief: (§1)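 Agar well diffusion on Mueller Hinton agar seeded with 0.1 mL of a 10⁵ cfu/mL bacterial suspension in 0.85% sterile saline. 6 mm wells received 0.1 mL of each compound dilution in DMSO (1% DMSO; DMSO alone as control). Plates were incubated 24 h at 37 ± 0.5 °C. Read-out was zone of inhibition in mm. MIC was taken as the lowest concentration giving complete growth inhibition.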

[2] = tested on: Klebsiella pneumoniae; test: Antimicrobial activity against Klebsiella pneumoniae NCIM 2957 at MIC after 24 hrs by agar diffusion method; method in brief: as §1
[3] = tested on: Escherichia coli; test: Antimicrobial activity against Escherichia coli MTCC 1650 after 24 hrs; conditions: MTCC 1650, 24 h; method in brief: as §1
[4] = tested on: Trichoderma viride; test: Antimicrobial activity against Trichoderma viride MTCC 167 after 48 hrs; conditions: MTCC 167, 48 h
Method in brief: (§2)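 Fungal spore suspensions in sterile distilled water were adjusted to 10⁶ cfu/mL, and 0.1 mL was spread on Sabouraud dextrose agar. 6 mm wells were filled with 0.1 mL of compound dilution in DMSO (1% DMSO; DMSO-only control). Plates were incubated 48 h at 28 ± 0.2 °C, and inhibition zones were measured in mm. MIC was the lowest concentration completely inhibiting growth.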

[5] = tested on: Escherichia coli; test: Antimicrobial activity against Escherichia coli MTCC 1650 at MIC after 24 hrs by agar diffusion method; method in brief: as §1
[6] = tested on: Pseudomonas aeruginosa; test: Antimicrobial activity against Pseudomonas aeruginosa MTCC 2488 after 24 hrs; conditions: MTCC 2488, 24 h; method in brief: as §1
[7] = tested on: Proteus vulgaris; test: Antimicrobial activity against Proteus vulgaris MTCC 1771 after 24 hrs; conditions: MTCC 1771, 24 h; method in brief: as §1
[8] = tested on: Priestia megaterium; test: Antimicrobial activity against Bacillus megaterium MTCC 1684 at MIC after 24 hrs by agar diffusion method; method in brief: as §1
[9] = tested on: Penicillium chrysogenum; test: Antimicrobial activity against Penicillium chrysogenum MTCC 1996 after 48 hrs; conditions: MTCC 1996, 48 h; method in brief: as §2
[10] = tested on: Priestia megaterium; test: Antimicrobial activity against Bacillus megaterium MTCC 1684 after 24 hrs; conditions: MTCC 1684, 24 h; method in brief: as §1
[11] = tested on: Aspergillus niger; test: Antimicrobial activity against Aspergillus niger MTCC 1781 after 48 hrs; conditions: MTCC 1781, 48 h; method in brief: as §2
[12] = tested on: Aspergillus niger; test: Antimicrobial activity against Aspergillus niger MTCC 1781 at MIC after 48 hrs by agar diffusion method; method in brief: as §2
[13] = tested on: Serratia marcescens; test: Antimicrobial activity against Serratia marcescens MTCC 86 after 24 hrs; conditions: MTCC 86, 24 h; method in brief: as §1
[14] = tested on: Candida albicans; test: Antimicrobial activity against Candida albicans MTCC 227 at MIC after 48 hrs by agar diffusion method; method in brief: as §2
[15] = tested on: Aspergillus flavus; test: Antimicrobial activity against Aspergillus flavus MTCC 2501 at MIC after 48 hrs by agar diffusion method; method in brief: as §2
[16] = tested on: Aspergillus flavus; test: Antimicrobial activity against Aspergillus flavus MTCC 2501 after 48 hrs; conditions: MTCC 2501, 48 h; method in brief: as §2
[17] = tested on: Staphylococcus aureus; test: Antimicrobial activity against Staphylococcus aureus MTCC 96 after 24 hrs; conditions: MTCC 96, 24 h; method in brief: as §1
[18] = tested on: Staphylococcus aureus; test: Antimicrobial activity against Staphylococcus aureus MTCC 96 at MIC after 24 hrs by agar diffusion method; method in brief: as §1
[19] = tested on: Candida albicans; test: Antimicrobial activity against Candida albicans MTCC 227 after 48 hrs; conditions: MTCC 227, 48 h; method in brief: as §2
[20] = tested on: Bacillus subtilis; test: Antimicrobial activity against Bacillus subtilis MTCC 1789 at MIC after 24 hrs by agar diffusion method; method in brief: as §1
[21] = tested on: Trichoderma viride; test: Antimicrobial activity against Trichoderma viride MTCC 167 at MIC after 48 hrs by agar diffusion method; method in brief: as §2
[22] = tested on: Bacillus subtilis; test: Antimicrobial activity against Bacillus subtilis MTCC 1789 after 24 hrs; conditions: MTCC 1789, 24 h; method in brief: as §1
[23] = tested on: Klebsiella pneumoniae; test: Antimicrobial activity against Klebsiella pneumoniae NCIM 2957 after 24 hrs; conditions: NCIM 2957, 24 h; method in brief: as §1
[24] = tested on: Penicillium chrysogenum; test: Antimicrobial activity against Penicillium chrysogenum MTCC 1996 at MIC after 48 hrs by agar diffusion method; method in brief: as §2
[25] = tested on: Serratia marcescens; test: Antimicrobial activity against Serratia marcescens MTCC 86 at MIC after 24 hrs by agar diffusion method; method in brief: as §1

| SMILES | MIC [3] [µg/mL] | MIC [4] [µg/mL] | inhibition zone (IZ) [5] | MIC [6] [µg/mL] | MIC [7] [µg/mL] | inhibition zone (IZ) [8] | MIC [9] [µg/mL] | MIC [10] [µg/mL] | MIC [11] [µg/mL] | inhibition zone (IZ) [12] | MIC [13] [µg/mL] | inhibition zone (IZ) [14] | inhibition zone (IZ) [15] | MIC [16] [µg/mL] | MIC [17] [µg/mL] | inhibition zone (IZ) [18] [mm] | MIC [19] [µg/mL] | inhibition zone (IZ) [20] | inhibition zone (IZ) [21] [mm] | MIC [22] [µg/mL] | also measured |
| --- | --- | --- | --- | --- | --- | --- | --- | --- | --- | --- | --- | --- | --- | --- | --- | --- | --- | --- | --- | --- | --- |
| Nc1n[nH]c2nc3scc(-c4cc(Cl)cc(Br)c4O)n3c(=O)c12 | 50 (≈ 121 µM) | 250 (≈ 606 µM) | 11 mm | 50 (≈ 121 µM) | 50 (≈ 121 µM) | inactive | 250 (≈ 606 µM) | 50 (≈ 121 µM) | 250 (≈ 606 µM) | inactive | 50 (≈ 121 µM) | 16 mm | 11 mm | 250 (≈ 606 µM) | 50 (≈ 121 µM) | 16 | 250 (≈ 606 µM) | inactive | 26 | 50 (≈ 121 µM) | inhibition zone (IZ) [1]: inactive; inhibition zone (IZ) [2]: 9 mm; MIC [23]: 50 µg/mL (≈ 121 µM); inhibition zone (IZ) [24]: 28 mm; inhibition zone (IZ) [25]: 15 mm |
| Nc1n[nH]c2nc3scc(-c4cc(Cl)ccc4O)n3c(=O)c12 | 50 (≈ 150 µM) | 250 (≈ 749 µM) | inactive | 50 (≈ 150 µM) | 50 (≈ 150 µM) | 12 mm | 250 (≈ 749 µM) | 50 (≈ 150 µM) | 250 (≈ 749 µM) | 16 mm | 50 (≈ 150 µM) | 12 mm | 11 mm | 250 (≈ 749 µM) | 50 (≈ 150 µM) | 31 | 250 (≈ 749 µM) | 10 mm | 27 | 50 (≈ 150 µM) | inhibition zone (IZ) [1]: 9 mm; inhibition zone (IZ) [2]: 13 mm; MIC [23]: 50 µg/mL (≈ 150 µM); inhibition zone (IZ) [24]: 25 mm; inhibition zone (IZ) [25]: 18 mm |
| Nc1n[nH]c2nc3scc(-c4cc(Cl)cc(I)c4O)n3c(=O)c12 | 50 (≈ 109 µM) | 250 (≈ 544 µM) | inactive | 50 (≈ 109 µM) | 50 (≈ 109 µM) | inactive | 250 (≈ 544 µM) | 50 (≈ 109 µM) | 250 (≈ 544 µM) | inactive | 50 (≈ 109 µM) | inactive | inactive | 250 (≈ 544 µM) | 50 (≈ 109 µM) | 16 | 250 (≈ 544 µM) | 14 mm | 21 | 50 (≈ 109 µM) | MIC [23]: 50 µg/mL (≈ 109 µM); inhibition zone (IZ) [24]: 14 mm; inhibition zone (IZ) [25]: inactive |
| Nc1n[nH]c2nc3scc(-c4ccc(Br)cc4)n3c(=O)c12 | 50 (≈ 138 µM) | 250 (≈ 690 µM) | 14 mm | 50 (≈ 138 µM) | 50 (≈ 138 µM) | inactive | 250 (≈ 690 µM) | 50 (≈ 138 µM) | 250 (≈ 690 µM) | 10 mm | 50 (≈ 138 µM) | 10 mm | 10 mm | 250 (≈ 690 µM) | 50 (≈ 138 µM) | 18 | 250 (≈ 690 µM) | inactive | 27 | 50 (≈ 138 µM) | inhibition zone (IZ) [1]: inactive; inhibition zone (IZ) [2]: inactive; MIC [23]: 50 µg/mL (≈ 138 µM); inhibition zone (IZ) [24]: 15 mm; inhibition zone (IZ) [25]: inactive |
